Laboratory results as given in ChEMBL document CHEMBL1153719, “Synthesis and biological evaluation of dehydroabietic acid derivatives” (Eur J Med Chem, 2010).
Converted amounts (≈) assume the structure as drawn. The source made the active and inactive calls. The calls are words filed in the database; no cut-off is given here.

Experiments:
Candida albicans = assay: Antifungal activity against Candida albicans ATCC 10231 at <100 ug/ml after 24 hrs by AFST-EUCAST method; assay type: functional, organism-based
How it was run: (§1)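 EUCAST broth microdilution for fermentative yeasts. Seven serial dilutions were tested in duplicate at final concentrations of 100 to 2 µg/mL, with 0.05% DMSO. Inoculum was 0.5–2.5×10^5 CFU/mL. […] Amphotericin B and itraconazole served as controls (0.031–16 µg/mL). Triplicates were run in three separate assays; results are given as range and geometric mean.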

HeLa = assay: Cytotoxicity against human HeLa cells after 48 hrs by MTT assay; assay type: functional, cell-based
How it was run: (§2)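 HeLa and Vero monolayers were trypsinized, washed and seeded per well (HeLa 1.5×10^4; Vero 1.25×10^4). After 24 h, diluted compounds were added with 0.05% DMSO and incubated 48 h at 37 °C in 5% CO2. Read-out was MTT. IC50 came from linear regression of dose-effect curves, at least four dilutions in quadruplicate, as mean ± S.E.M. Vincristine was the positive control.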

Pichia kudriavzevii = assay: Antifungal activity against Candida krusei ATCC 6258 at <100 ug/ml after 24 hrs by AFST-EUCAST method; assay type: functional, organism-based; how it was run: as §1
Jurkat = assay: Cytotoxicity against human Jurkat cells after 48 hrs by MTT assay; assay type: functional, cell-based
How it was run: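 Suspension Jurkat cells were seeded at 3.00×10^4 per well. Diluted compounds were added directly, with 0.05% DMSO, and incubated 48 h at 37 °C. Read-out was MTT. IC50 came from linear regression of dose-effect curves, at least four dilutions in quadruplicate, as mean ± S.E.M. Vincristine was the positive control.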

Human alphaherpesvirus 1 [1] = assay: Antiviral activity against Human herpesvirus 1 infected in human HeLa cells assessed as ratio of viral titer in absence of drug over viral titer in presence of drug after 36 hrs by end point titration method; assay type: functional, organism-based
Vero [2] = assay: Cytotoxicity against african green monkey Vero cells after 48 hrs by MTT assay; assay type: cell-based; details: Chlorocebus sabaeus; how it was run: as §2
Candida parapsilosis = assay: Antifungal activity against Candida parapsilosis ATCC 22019 at <100 ug/ml after 24 hrs by AFST-EUCAST method; assay type: functional, organism-based; how it was run: as §1
Human alphaherpesvirus 1 [3] = assay: Antiviral activity against Human herpesvirus 1 infected in human HeLa cells assessed as maximal nontoxic dose caused highest viral reduction factor after 36 hrs by end point titration method; assay type: functional, organism-based
Vero [4] = assay: Selectivity index, ratio of IC50 for african green monkey Vero cells to IC50 for human Jurkat cells; assay type: functional
Candida tropicalis = assay: Antifungal activity against Candida tropicalis CECT 11901 at <100 ug/ml after 24 hrs by AFST-EUCAST method; assay type: functional, organism-based; how it was run: as §1
Vero [5] = assay: Selectivity index, ratio of IC50 for african green monkey Vero cells to IC50 for human HeLa cells; assay type: functional
[6] = Cytotoxicity against african green monkey Vero cells assessed as minimal toxic dosed detached 100% of the cell monolayer; details: chlorocebus sabaeus, read-out: CC100
Aspergillus fumigatus = assay: Antifungal activity against Aspergillus fumigatus after 24 hrs by AFST-EUCAST method; assay type: functional
Aspergillus niger = assay: Antifungal activity against Aspergillus niger after 24 hrs by AFST-EUCAST method; assay type: functional
Human alphaherpesvirus 1 [7] = assay: Antiviral activity against Human herpesvirus 1 infected in african green monkey Vero cells assessed as maximal nontoxic dose caused highest viral reduction factor after 36 hrs by end point titration method; assay type: functional
How it was run: (§3)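 HSV-1 stock was grown in HeLa cells. Two-fold compound dilutions were premixed with one infectious dose of virus for 0.5 h at 37 °C, then added to confluent HeLa or Vero monolayers for 36 h at 37 °C in 5% CO2. End-point titration gave the reduction factor, virus titer without compound over titer with compound, at the maximal nontoxic dose. Acyclovir and heparin were the controls.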

Human alphaherpesvirus 1 [8] = assay: Antiviral activity against Human herpesvirus 1 infected in african green monkey Vero cells assessed as ratio of viral titer in absence of drug over viral titer in presence of drug after 36 hrs by end point titration method; assay type: functional; how it was run: as §3
Aspergillus terreus = assay: Antifungal activity against Aspergillus terreus after 24 hrs by AFST-EUCAST method; assay type: functional
[9] = Solubility in DMSO; assay type: physicochemical
[10] = Cytotoxicity against human HeLa cells assessed as minimal toxic dosed detached 100% of the cell monolayer; details: read-out: CC50

Row | MIC (Aspergillus fumigatus) | MIC (Aspergillus niger) | MIC (Aspergillus terreus) | solubility [9] | SMILES | Activity (Candida albicans) | IC50 (HeLa) | Activity (Pichia kudriavzevii) | IC50 (Jurkat) | Activity (Human alphaherpesvirus 1 [1]) | IC50 (Vero [2]) | Activity (Candida parapsilosis) | Activity (Human alphaherpesvirus 1 [3]) | Ratio IC50 (Vero [4]) | Activity (Candida tropicalis) | Ratio IC50 (Vero [5]) | MCC [6] | Activity (Human alphaherpesvirus 1 [7]) | Ratio (Human alphaherpesvirus 1 [8]) | MCC [10]
1 |  |  |  |  | CC(C)c1ccc2c(c1)[C@H](O)C[C@H]1[C@](C)(C=O)CCC[C@]21C | inactive | 23 µg/mL (≈ 76.6 µM) | inactive | 12 µg/mL (≈ 39.9 µM) | inactive | 36 µg/mL (≈ 120 µM) | inactive | inactive | 3 | inactive | 1.6 |  |  |  | 
2 |  |  |  |  | CC(C)c1ccc2c(c1)C(=O)C[C@H]1[C@](C)(CO)CCC[C@]21C | inactive | 30 µg/mL (≈ 99.9 µM) | inactive | 17 µg/mL (≈ 56.6 µM) | inactive | 27 µg/mL (≈ 89.9 µM) | inactive | inactive | 1.6 | inactive | 0.9 | 25 µg/mL |  |  | 
3 | 50 µg/mL (≈ 165 µM) | 63 µg/mL (≈ 208 µM) |  |  | CC(C)c1ccc2c(c1)[C@H](O)C[C@H]1[C@](C)(CO)CCC[C@]21C | inactive | 20 µg/mL (≈ 66.1 µM) | inactive | 12 µg/mL (≈ 39.7 µM) | inactive | 30 µg/mL (≈ 99.2 µM) | inactive | inactive | 2.5 | inactive | 1.5 | 25 µg/mL |  |  | 
4 |  |  |  |  | CC(C)C1=CC2=CC[C@@H]3[C@](C)(CCC[C@@]3(C)C(=O)O)[C@H]2CC1 |  |  |  |  | inactive |  |  | inactive |  |  |  |  |  |  | 
5 |  |  |  |  | Nc1nc2c(ncn2COCCO)c(=O)[nH]1 [ACYCLOVIR] |  |  |  |  |  |  |  |  |  |  |  | > 600 µg/mL | 6 µg/mL | 1000 | 
6 |  |  | 39.7 µg/mL (≈ 132 µM) |  | CC(C)c1ccc2c(c1)CC[C@H]1[C@](C)(C(=O)O)CCC[C@]21C [DEHYDROABIETIC ACID] | inactive | 101 µg/mL (≈ 336 µM) | inactive | 28 µg/mL (≈ 93.2 µM) | inactive | 91 µg/mL (≈ 303 µM) | inactive | inactive | 3.2 |  | 0.9 | > 50 µg/mL |  |  | 
7 |  |  |  |  | CC(C)c1ccc2c(c1)CC[C@H]1[C@](C)(C=O)CCC[C@]21C [DEHYDROABIETINAL] | inactive | 24 µg/mL (≈ 84.4 µM) | inactive | 17 µg/mL (≈ 59.8 µM) | inactive | 32 µg/mL (≈ 113 µM) | inactive | inactive | 1.9 | inactive | 1.3 | 50 µg/mL |  |  | 
8 |  |  |  |  | CC(=O)OC[C@]1(C)CCC[C@]2(C)c3ccc(C(C)C)cc3CC[C@@H]12 [DEHYDROABIETINOL ACETATE] | inactive | 28 µg/mL | inactive | 22 µg/mL | inactive | 95 µg/mL | inactive | inactive | 4.3 | inactive | 3.4 | > 50 µg/mL | 25 µg/mL | 10 | 
9 |  |  |  |  | CC(C)c1ccc2c(c1)CC[C@H]1[C@](C)(COC(=O)c3ccccc3)CCC[C@]21C [DEHYDROABIETINOLBENZOATE] | inactive | ≥ 200 µg/mL | inactive | 57 µg/mL (≈ 146 µM) | inactive | ≥ 200 µg/mL | inactive | inactive | >3.5 |  |  | > 50 µg/mL | 50 µg/mL | 3.16 | 
10 |  |  |  | Insoluble | CC(C)c1ccc2c(c1)CC[C@H]1[C@](C)(COC(=O)c3cccnc3)CCC[C@]21C [DEHYDROABIETINOLNICOTINATE] |  |  |  |  |  |  |  |  |  |  |  |  |  |  | 
11 |  |  |  |  | COC(=O)[C@]1(C)CCC[C@@]2(C)[C@H]1CC=C1C=C(C(C)C)CC[C@@H]12 [METHYL ABIETATE] |  |  |  |  | inactive |  |  | Active |  |  |  |  |  |  | 11 µM
12 |  |  |  |  | COC(=O)[C@]1(C)CCC[C@]2(C)c3ccc(C(C)C)cc3CC[C@@H]12 [METHYL DEHYDROABIETATE] | inactive | 28 µg/mL (≈ 89 µM) | inactive | 21 µg/mL (≈ 66.8 µM) | inactive | 36 µg/mL (≈ 114 µM) | inactive | inactive | 1.7 | inactive | 1.3 | > 50 µg/mL |  |  | 
13 |  |  |  |  | CC(C)c1ccc2c(c1)CC[C@H]1[C@](C)(CO)CCC[C@]21C [POMIFERIN A] | inactive | 13 µg/mL (≈ 45.4 µM) | inactive | 9.7 µg/mL (≈ 33.9 µM) | inactive | 38 µg/mL (≈ 133 µM) | inactive | inactive | 3.9 | inactive | 2.9 | 50 µg/mL |  |  | 
